Laboratory results reported in ChEMBL document CHEMBL1143889, “N-Phenyl and N-phenylalkyl-maleimides acting against Candida spp.: time-to-kill, stability, interaction with maleamic acids” (2008).
≈ marks a conversion by molar mass, not a printed value. Calls of active or inactive are those of the source. No cut-off for these calls is given here.

Legend:
Clavispora lusitaniae = assay: Antifungal activity against Candida lusitaniae C 131-2000 after 48 hrs by CLSI M27-A2 method; type: functional
Outline: (§1)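 Broth microdilution per CLSI M27-A2 in RPMI-1640, with twofold dilutions giving final 250–0.98 µg/mL. The inoculum was modified to 1–5 × 10⁴ CFU/mL instead of 1–5 × 10³, with ketoconazole and amphotericin B as positive controls. MIC was the lowest concentration giving total growth inhibition, read visually. Strains were grown on Sabouraud-chloramphenicol agar for 24 h at 37 °C.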

Candida tropicalis = assay: Antifungal activity against Candida tropicalis C 137-1997 after 48 hrs by CLSI M27-A2 method; type: functional; outline: as §1
Candida albicans [1] = assay: Antifungal activity against Candida albicans ATCC 10231 after 48 hrs by CLSI M27-A2 method; type: functional; conditions: ATCC 10231, 48 h; outline: as §1
Candida albicans [2] = assay: Antifungal activity against Candida albicans ATCC 10231 pre-incubated for 5 days analysed after 24 hrs by CLSI M27-A2 method; type: functional
Outline: (§2)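 Twofold maleimide dilutions (1000–0.98 µg/mL) in complete M27-A2 medium without inoculum were held at 37 °C, with one plate row filled on each of 7 consecutive days to give 0–7 days of pre-incubation. All wells were then inoculated with C. albicans ATCC 10231 at 1–5 × 10⁴ CFU/mL and incubated for 24 h at 37 °C. MIC was read per row, in duplicate.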

Candida albicans [3] = assay: Antifungal activity against Candida albicans C 126-2000 after 48 hrs by CLSI M27-A2 method; type: functional; outline: as §1
Pichia kudriavzevii = assay: Antifungal activity against Candida krusei C 117-2000 after 48 hrs by CLSI M27-A2 method; type: functional; outline: as §1
Candida albicans [4] = assay: Antifungal activity against Candida albicans ATCC 10231 pre-incubated for 3 days analysed after 24 hrs by CLSI M27-A2 method; type: functional; outline: as §2
Torulaspora delbrueckii = assay: Antifungal activity against Candida coliculosa C 122-2000 after 48 hrs by CLSI M27-A2 method; type: functional; outline: as §1
Kluyveromyces marxianus = assay: Antifungal activity against Candida kefyr C 123-2000 after 48 hrs by CLSI M27-A2 method; type: functional; outline: as §1
Candida albicans [5] = assay: Antifungal activity against Candida albicans ATCC 10231 preincubated for 7 days analysed after 24 hrs by CLSI M27-A2 method; type: functional; outline: as §2
Candida albicans [6] = assay: Antifungal activity against Candida albicans ATCC 10231 within 90 mins by time-to-kill study; type: functional, organism-based
Outline: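 C. albicans ATCC 10231 (2–2.5 × 10⁴ CFU/mL) in 5 mL RPMI-1640 was exposed to 1× MFC of compound at 37 °C with agitation. 10 µL samples taken at 0, 30, 60, 90 and 120 min, and at 4, 8, 12 and 24 h, were plated on drug-free SDA and colonies counted after 24–48 h at 37 °C. Run in duplicate.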

Candida albicans [7] = assay: Antifungal activity against Candida albicans ATCC 10231 pre-incubated for 2 days analysed after 24 hrs by CLSI M27-A2 method; type: functional; outline: as §2
Candida albicans [8] = assay: Antifungal activity against Candida albicans ATCC 10231 after 24 hrs by CLSI M27-A2 method; type: functional; conditions: ATCC 10231, 24 h; outline: as §1
Candida albicans [9] = assay: Antifungal activity against Candida albicans C 130-2000 after 48 hrs by CLSI M27-A2 method; type: functional; outline: as §1
Candida albicans [10] = assay: Antifungal activity against Candida albicans ATCC 10231 pre-incubated for 4 days analysed after 24 hrs by CLSI M27-A2 method; type: functional; outline: as §2
Candida albicans [11] = assay: Antifungal activity against Candida albicans C 127-2000 after 48 hrs by CLSI M27-A2 method; type: functional; outline: as §1
Candida albicans [12] = assay: Antifungal activity against Candida albicans ATCC 10231 pre-incubated for 6 days analysed after 24 hrs by CLSI M27-A2 method; type: functional; outline: as §2
Candida albicans [13] = assay: Antifungal activity against Candida albicans ATCC 10231 pre-incubated for 1 day analysed after 24 hrs by CLSI M27-A2 method; type: functional; outline: as §2
Candida albicans [14] = assay: Antifungal activity against Candida albicans C 125-2000 after 48 hrs by CLSI M27-A2 method; type: functional; outline: as §1
Candida albicans [15] = assay: Antifungal activity against Candida albicans C 128-2000 after 48 hrs by CLSI M27-A2 method; type: functional; outline: as §1
Candida albicans [16] = assay: Antifungal activity against Candida albicans C 129-2000 after 48 hrs by CLSI M27-A2 method; type: functional; outline: as §1
Candida parapsilosis = assay: Antifungal activity against Candida parapsilosis C 124-2000 after 48 hrs by CLSI M27-A2 method; type: functional; conditions: Lodderomyces parapsilosis; outline: as §1
Nakaseomyces glabratus = assay: Antifungal activity against Candida glabrata C 115-2000 after 48 hrs by CLSI M27-A2 method; type: functional; outline: as §1

Row | SMILES | MFC (Clavispora lusitaniae) [mg/L] | MIC (Clavispora lusitaniae) [mg/L] | MFC (Candida tropicalis) [mg/L] | MIC (Candida tropicalis) [mg/L] | MFC (Candida albicans [1]) [mg/L] | MIC (Candida albicans [1]) [mg/L] | MIC (Candida albicans [2]) [mg/L] | MFC (Candida albicans [3]) [mg/L] | MIC (Candida albicans [3]) [mg/L] | MFC (Pichia kudriavzevii) [mg/L] | MIC (Pichia kudriavzevii) [mg/L] | MIC (Torulaspora delbrueckii) [mg/L] | MIC (Kluyveromyces marxianus) [mg/L] | MIC (Candida albicans [9]) [mg/L] | MIC (Candida albicans [11]) [mg/L] | MIC (Candida albicans [14]) [mg/L] | MIC (Candida albicans [15]) [mg/L] | MIC (Candida albicans [16]) [mg/L] | MIC (Candida parapsilosis) [mg/L] | MIC (Nakaseomyces glabratus) [mg/L] | other results
1 | O=C1C=CC(=O)N1c1ccccc1 | 7.8 (≈ 45 µM) | 3.9 (≈ 22.5 µM) | 15.8 (≈ 91 µM) | 7.81 (≈ 45.1 µM) | 7.8 (≈ 45 µM) | 3.9 (≈ 22.5 µM) | 62.5 (≈ 361 µM) | 3.9 (≈ 22.5 µM) | 0.97 (≈ 5.6 µM) | 1.95 (≈ 11.3 µM) | 1.95 (≈ 11.3 µM) | 1.95 (≈ 11.3 µM) | 1.95 (≈ 11.3 µM) | 0.48 (≈ 2.77 µM) | 0.97 (≈ 5.6 µM) | 0.48 (≈ 2.77 µM) | 0.97 (≈ 5.6 µM) | 0.48 (≈ 2.77 µM) | 1.95 (≈ 11.3 µM) | 1.95 (≈ 11.3 µM) | MIC (Candida albicans [4]): 7.8 mg/L (≈ 45 µM); MFC (Torulaspora delbrueckii): 3.9 mg/L (≈ 22.5 µM); MFC (Kluyveromyces marxianus): 3.9 mg/L (≈ 22.5 µM); MIC (Candida albicans [5]): 500 mg/L (≈ 2890 µM); Activity (Candida albicans [6]): Active; MIC (Candida albicans [7]): 3.9 mg/L (≈ 22.5 µM); MIC (Candida albicans [8]): 3.9 mg/L (≈ 22.5 µM); MFC (Candida albicans [9]): 1.95 mg/L (≈ 11.3 µM); MIC (Candida albicans [10]): 15.8 mg/L (≈ 91 µM); MFC (Candida albicans [11]): 1.95 mg/L (≈ 11.3 µM); MIC (Candida albicans [12]): 125 mg/L (≈ 722 µM); MIC (Candida albicans [13]): 3.9 mg/L (≈ 22.5 µM); MFC (Candida albicans [14]): 1.95 mg/L (≈ 11.3 µM); MFC (Candida albicans [15]): 3.9 mg/L (≈ 22.5 µM); MFC (Candida albicans [16]): 1.95 mg/L (≈ 11.3 µM); MFC (Candida parapsilosis): 3.9 mg/L (≈ 22.5 µM); MFC (Nakaseomyces glabratus): 3.9 mg/L (≈ 22.5 µM)
2 | O=C(O)/C=C\C(=O)NCCc1ccccc1 | – | > 250 | – | > 250 | – | > 250 | – | – | > 250 | – | > 250 | > 250 | > 250 | > 250 | > 250 | > 250 | > 250 | > 250 | > 250 | > 250 | –
3 | O=C1C=CC(=O)N1CCc1ccccc1 | 7.8 (≈ 38.8 µM) | 3.9 (≈ 19.4 µM) | 32.2 (≈ 160 µM) | 15.8 (≈ 78.3 µM) | 7.8 (≈ 38.8 µM) | 3.9 (≈ 19.4 µM) | 125 (≈ 621 µM) | 7.81 (≈ 38.8 µM) | 3.9 (≈ 19.4 µM) | 7.8 (≈ 38.8 µM) | 3.9 (≈ 19.4 µM) | 1.95 (≈ 9.69 µM) | 3.9 (≈ 19.4 µM) | 1.95 (≈ 9.69 µM) | 1.95 (≈ 9.69 µM) | 1.95 (≈ 9.69 µM) | 3.9 (≈ 19.4 µM) | 1.95 (≈ 9.69 µM) | 3.9 (≈ 19.4 µM) | 1.95 (≈ 9.69 µM) | MIC (Candida albicans [4]): 7.8 mg/L (≈ 38.8 µM); MFC (Torulaspora delbrueckii): 7.81 mg/L (≈ 38.8 µM); MFC (Kluyveromyces marxianus): 3.9 mg/L (≈ 19.4 µM); MIC (Candida albicans [5]): 500 mg/L (≈ 2480 µM); Activity (Candida albicans [6]): Active; MIC (Candida albicans [7]): 7.8 mg/L (≈ 38.8 µM); MIC (Candida albicans [8]): 3.9 mg/L (≈ 19.4 µM); MFC (Candida albicans [9]): 1.95 mg/L (≈ 9.69 µM); MIC (Candida albicans [10]): 31.2 mg/L (≈ 155 µM); MFC (Candida albicans [11]): 3.9 mg/L (≈ 19.4 µM); MIC (Candida albicans [12]): 250 mg/L (≈ 1240 µM); MIC (Candida albicans [13]): 3.9 mg/L (≈ 19.4 µM); MFC (Candida albicans [14]): 1.95 mg/L (≈ 9.69 µM); MFC (Candida albicans [15]): 7.81 mg/L (≈ 38.8 µM); MFC (Candida albicans [16]): 1.95 mg/L (≈ 9.69 µM); MFC (Candida parapsilosis): 3.9 mg/L (≈ 19.4 µM); MFC (Nakaseomyces glabratus): 3.9 mg/L (≈ 19.4 µM)
